Experimental data from ChEMBL document CHEMBL4007461, “Synthesis, Antiviral Potency, in Vitro ADMET, and X-ray Structure of Potent CD4 Mimics as Entry Inhibitors That Target the Phe43 Cavity of HIV-1 gp120” (J Med Chem, 2017).

Legend:
[1] = test system: Human immunodeficiency virus 1; test: Antiviral activity against X4 tropic HIV1 HXB2 infected in human TZM-bl cells pretreated with virus for 30 mins followed by 3 days incubation with cells by luciferase reporter gene based single cycle infection assay; format: functional, cell-based
Summary of the method: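 TZM-bl cells (1 x 10^4/well) were cultured overnight at 37 °C. HXB2-Env pseudovirus was preincubated 30 min with graded compound concentrations, then added to the cells for 3 days. Cells were washed and lysed, and luciferase was read. IC50 came from percent inhibition.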

[2] = test system: Human immunodeficiency virus 1; test: Antiviral activity against HIV1 3B infected in human MT2 cells assessed as inhibition of p24 antigen production pretreated with virus for 30 mins followed by 4 days incubation with cells by sandwich ELISA based multicycle infection assay; format: functional, cell-based
Summary of the method: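 MT-2 cells were infected with HIV-1 IIIB at 100 TCID50 and preincubated 30 min with graded compound concentrations. Medium was replaced next day. Supernatants were collected 4 days post-infection, lysed with equal volume 5% Triton X-100, and p24 was measured by sandwich ELISA. IC50 came from percent inhibition of p24.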

[3] = (§1) Cytotoxicity against human MT2 cells incubated for 4 days by XTT assay; format: cell-based; conditions: MT2 cells
Summary of the method: (§2)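 Run alongside the MT-2 multicycle infection assay. Compound at graded concentrations mixed with an equal volume of MT-2 cells (10^5 cells/ml). Medium replaced next day and culture continued four days.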

[4] = (§3) Cytotoxicity against human TZM-bl cells incubated for 3 days by XTT assay; format: cell-based; conditions: TZM-bl cells
Summary of the method: (§4)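 TZM-bl cells, 1 x 10^4/well, cultured overnight at 37 °C. Compounds added at graded concentrations for three days.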

[5] = test system: MT2; test: as §1; format: cell-based; conditions: mt2, 96 h, 96 h; summary of the method: as §2
[6] = test system: TZM; test: as §3; format: cell-based; conditions: tzm, 72 h; summary of the method: as §4
[7] = Human immunodeficiency virus 1, HXB2, TZM-bl
[8] = Human immunodeficiency virus 1, 3B, MT2

Structure (SMILES)	IC50 [1, 7]	IC50 [2, 8]	CC50 at 96 h [3]	CC50 at 72 h [4]	IC50 [2]	CC50 [5]	CC50 [6]	IC50 [1]
Cc1nc(C(CN(C)C)NC(=O)c2ccc(-c3ccc(Cl)cc3)[nH]2)sc1CO (configuration not stated)	> 40 µM	> 40 µM	> 40 µM	> 40 µM	–	–	–	–
Cc1nc(C(CN)NC(=O)c2cnc(-c3ccc(Cl)cc3)[nH]2)sc1CO (configuration not stated)	> 51 µM	> 26 µM	> 51 µM	> 51 µM	–	–	–	–
Cc1ccc(-c2ccc(C(=O)NC(CN(C)C)c3nc(C)c(CO)s3)[nH]2)cc1F (configuration not stated)	> 40 µM	> 20 µM	> 40 µM	> 40 µM	–	–	–	–
COc1ccc(-c2ccc(C(=O)NC(CN)c3ncc(CO)s3)[nH]2)cc1OC (configuration not stated)	> 50 µM	> 50 µM	> 50 µM	> 50 µM	–	–	–	–
Cc1nc(C(CN)NC(=O)c2ccc(-c3ccc(F)c(F)c3)[nH]2)sc1CO (stereo in doubt; 25A)	3.4 µM	6 µM	61.2 µM	57.3 µM	–	–	–	–
Cc1nc(C(CN)NC(=O)c2ccc(-c3ccc(F)c(F)c3)[nH]2)sc1CO (stereo in doubt; 25B)	–	–	–	–	4.8 µM	64.6 µM	58.6 µM	–
Cc1nc(C(CN)NC(=O)c2ccc(-c3ccc(Cl)cc3)n2C)sc1CO (stereo in doubt; 26A)	25.8 µM	> 25 µM	26.6 µM	36.7 µM	–	–	–	–
Cc1nc(C(CN)NC(=O)c2ccc(-c3ccc(Cl)cc3)n2C)sc1CO (stereo in doubt; 26B)	–	–	–	–	–	32.1 µM	35.8 µM	26 µM
Cc1cc(-c2ccc(Cl)cc2)[nH]c1C(=O)NC(CN)c1nc(C)c(CO)s1 (stereo in doubt; 27A)	1.1 µM	3.9 µM	20.2 µM	26.4 µM	–	–	–	–
Cc1cc(-c2ccc(Cl)cc2)[nH]c1C(=O)NC(CN)c1nc(C)c(CO)s1 (stereo in doubt; 27B)	–	–	–	–	4.1 µM	24.9 µM	27.2 µM	2.2 µM
Cc1cc(C(=O)NC(CN)c2nc(C)c(CO)s2)[nH]c1-c1ccc(Cl)cc1 (stereo in doubt; 28A)	3.6 µM	5.3 µM	–	–	–	18 µM	22.2 µM	–
Cc1cc(C(=O)NC(CN)c2nc(C)c(CO)s2)[nH]c1-c1ccc(Cl)cc1 (stereo in doubt; 28B)	–	–	–	–	6.1 µM	4.1 µM	5.2 µM	–
COc1cc(C(=O)NC(CN)c2nc(C)c(CO)s2)[nH]c1-c1ccc(Cl)cc1 (stereo in doubt; 29A)	22.2 µM	> 24 µM	25 µM	25.4 µM	–	–	–	–
COc1cc(C(=O)NC(CN)c2nc(C)c(CO)s2)[nH]c1-c1ccc(Cl)cc1 (stereo in doubt; 29B)	–	–	–	–	–	15.7 µM	16.4 µM	16.9 µM
Cc1nc(C(CN)NC(=O)c2ncc(-c3ccc(Cl)cc3)[nH]2)sc1CO (stereo in doubt; 30A)	51 µM	> 26 µM	> 51 µM	> 51 µM	–	–	–	–
Cc1nc(C(CN)NC(=O)c2ncc(-c3ccc(Cl)cc3)[nH]2)sc1CO (stereo in doubt; 30B)	–	–	–	–	–	–	–	35 µM
CNCC(NC(=O)c1ccc(-c2ccc(Cl)cc2)[nH]1)c1nc(C)c(CO)s1 (stereo in doubt; 41A)	–	5.5 µM	27.2 µM	28.4 µM	–	–	–	–
CNCC(NC(=O)c1ccc(-c2ccc(Cl)cc2)[nH]1)c1nc(C)c(CO)s1 (stereo in doubt; 41B)	–	–	–	–	3.1 µM	26.4 µM	31.7 µM	–
CNCC(NC(=O)c1ccc(-c2ccc(Cl)c(F)c2)[nH]1)c1nc(C)c(CO)s1 (stereo in doubt; 42A)	1.6 µM	2.4 µM	21.7 µM	20.6 µM	–	–	–	–
CNCC(NC(=O)c1ccc(-c2ccc(Cl)c(F)c2)[nH]1)c1nc(C)c(CO)s1 (stereo in doubt; 42B)	–	–	–	–	2 µM	18.1 µM	21.3 µM	–
CNCC(NC(=O)c1ccc(-c2ccc(C)c(F)c2)[nH]1)c1nc(C)c(CO)s1 (stereo in doubt; 43A)	–	1.1 µM	34.4 µM	33.5 µM	–	–	–	–
CNCC(NC(=O)c1ccc(-c2ccc(C)c(F)c2)[nH]1)c1nc(C)c(CO)s1 (stereo in doubt; 43B)	–	–	–	–	0.95 µM	30.6 µM	34.2 µM	1.6 µM
